Source: ChEMBL document CHEMBL3272089, “Synthesis and antitumor activity of dihydro-5-azacytidine, a hydrolytically stable analogue of 5-azacytidine” (J Med Chem, 1977)
The source made the active and inactive calls. The calls are words filed in the database; no cut-off is given here.

Tests used:
[1] = system: L1210; experiment: Antitumor activity against mouse L1210 cells allografted in ip dosed mouse assessed as increase in life span at MNTD administered qd on day 1, 5 and 9 post tumor implantation relative to control; type: functional
In short: (§1)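 L1210 implanted ip in mice. Compound given ip in 0.9% saline on the listed schedule across a dose-response range. % ILS reported at the highest nontoxic dose, or at the dose giving maximal ILS for active compounds. Test minus control body-weight change on day 5 at the highest nontoxic dose.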

[2] = system: L1210; experiment: Antitumor activity against mouse L1210 cells allografted in ip dosed mouse assessed as change in body weight at MNTD administered qd on day 1, 5 and 9 post tumor implantation measured on day 5 relative to control; type: functional
In short: (§2)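 Doses were given ip in 0.9% saline after ip L1210 implantation, as a dose–response series. The reading is the difference in average body weight change (g) between test (T) and control (C) groups, measured on day 5 at the highest nontoxic dose tested.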

[3] = system: L1210; experiment: Antitumor activity against mouse L1210 cells allografted in ip dosed mouse assessed as increase in life span at MNTD administered qd from day 1 to day 9 post tumor implantation relative to control; type: functional; in short: as §1
[4] = system: L1210; experiment: Antitumor activity against mouse L1210 cells allografted in ip dosed mouse assessed as change in body weight at MNTD administered qd from day 1 to day 9 post tumor implantation measured on day 5 relative to control; type: functional; in short: as §2
[5] = system: L1210; experiment: Cytotoxicity against mouse L1210 cells assessed as cessation of growth in presence of cytidine; type: functional, cell-based
[6] = system: L1210; experiment: Cytotoxicity against mouse L1210 cells assessed as cessation of growth in presence of uridine; type: functional, cell-based
[7] = system: L1210; experiment: Cytotoxicity against mouse L1210 cells assessed as cessation of growth; type: functional, cell-based

| Structure (SMILES) | ILS [1] [%] | Activity [2] [g] | further results |
| --- | --- | --- | --- |
| NC1=NC(=O)N([C@@H]2O[C@H](CO)[C@H]3O[B-]4(O[C@H]32)O[C@@H]2[C@H](O4)[C@@H](CO)O[C@H]2N2CNC(N)=NC2=O)CN1.[Na+] (stereo partly specified) | 80 | -1.5 |  |
| NC1=NC(=O)N([C@@H]2O[C@H](CO)[C@@H](O)[C@H]2O)CN1 [listing 1 of 2 here] |  |  | ILS [3]: 86%; Activity [4]: -3.2 g |
| NC(N)=NC(=O)N[C@@H]1O[C@H](CO)[C@@H](O)[C@H]1O | 0 | -2.2 |  |
| Cl.NC1=NC(=O)NCN1 | 0 | 1 |  |
| NC1=NC(=O)N([C@@H]2O[C@H](CO)[C@@H](O)[C@H]2O)CN1 [listing 2 of 2 here] |  |  | Activity [5]: inactive; Activity [6]: inactive; Activity [7]: Active |
